Experimental findings from ChEMBL document CHEMBL1144856, “Design, synthesis, and biological evaluation of 1-(4-sulfamylphenyl)-3-trifluoromethyl-5-indolyl pyrazolines as cyclooxygenase-2 (COX-2) and lipoxygenase (LOX) inhibitors” (Bioorg Med Chem, 2008) are described below.

What is called inhibition is the drop in the measured response relative to a control, in per cent. As a reminder, the pIC50 is the IC50 on a negative log10 scale, so that one unit is a factor of ten. High values mean a small IC50, low ones a large IC50.

The target in test [1] is T1, Polyunsaturated fatty acid lipoxygenase ALOX12 (Homo sapiens) (UniProt P18054).
T1 sequence (whole entry): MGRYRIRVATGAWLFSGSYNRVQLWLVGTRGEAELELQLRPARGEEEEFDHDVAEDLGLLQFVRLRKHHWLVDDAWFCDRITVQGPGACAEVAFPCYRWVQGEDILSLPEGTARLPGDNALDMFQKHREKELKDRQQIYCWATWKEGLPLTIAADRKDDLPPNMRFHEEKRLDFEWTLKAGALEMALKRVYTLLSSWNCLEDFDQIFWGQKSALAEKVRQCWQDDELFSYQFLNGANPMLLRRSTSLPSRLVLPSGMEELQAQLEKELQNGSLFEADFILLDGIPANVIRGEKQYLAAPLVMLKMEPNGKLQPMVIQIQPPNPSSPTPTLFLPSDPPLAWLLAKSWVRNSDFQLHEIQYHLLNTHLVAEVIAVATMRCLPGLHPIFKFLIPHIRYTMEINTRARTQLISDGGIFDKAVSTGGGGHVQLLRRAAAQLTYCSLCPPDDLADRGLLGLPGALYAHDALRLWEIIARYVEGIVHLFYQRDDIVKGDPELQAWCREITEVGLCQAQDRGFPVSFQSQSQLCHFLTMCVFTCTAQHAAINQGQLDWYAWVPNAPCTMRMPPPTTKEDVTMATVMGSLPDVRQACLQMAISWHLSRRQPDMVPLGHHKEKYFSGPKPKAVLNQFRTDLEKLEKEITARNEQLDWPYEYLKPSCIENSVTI
The experiment in a line: Inhibition of LOX12 from human platelets at 10 uM by enzyme immuno assay. The procedure, abridged:
(§1)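 Run by a contract lab. Enzyme sources: human PBML cells (LOX-5), human platelets (LOX-12), rabbit reticulocytes (LOX-15). Substrates: endogenous arachidonic acid (LOX-5), added arachidonic acid (LOX-12), linoleic acid (LOX-15). Inhibition read as LTB4 (LOX-5), 12-HETE (LOX-12) or 15-HETE (LOX-15), quantified by EIA and spectrophotometrically.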

Test [2] addresses T2, Prostaglandin G/H synthase 1 (Ovis aries, UniProt P05979).
T2 sequence (P05979 whole entry): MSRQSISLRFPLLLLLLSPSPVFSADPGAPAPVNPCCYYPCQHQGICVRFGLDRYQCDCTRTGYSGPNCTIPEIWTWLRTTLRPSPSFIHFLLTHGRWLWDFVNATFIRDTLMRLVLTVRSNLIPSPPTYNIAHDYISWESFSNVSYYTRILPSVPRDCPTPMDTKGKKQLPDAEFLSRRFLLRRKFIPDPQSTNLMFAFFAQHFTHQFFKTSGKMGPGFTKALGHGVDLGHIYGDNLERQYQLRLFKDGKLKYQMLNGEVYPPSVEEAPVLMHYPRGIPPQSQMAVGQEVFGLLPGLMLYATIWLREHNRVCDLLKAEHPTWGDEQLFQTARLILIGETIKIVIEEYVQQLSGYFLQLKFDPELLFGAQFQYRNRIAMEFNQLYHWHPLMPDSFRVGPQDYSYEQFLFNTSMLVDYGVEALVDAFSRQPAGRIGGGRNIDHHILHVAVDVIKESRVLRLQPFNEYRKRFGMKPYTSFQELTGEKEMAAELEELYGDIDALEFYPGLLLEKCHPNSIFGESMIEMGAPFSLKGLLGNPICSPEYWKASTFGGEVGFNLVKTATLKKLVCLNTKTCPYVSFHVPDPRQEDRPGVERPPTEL
The experiment in a line: Inhibition of ovine COX1 by enzyme immuno assay. The procedure, abridged: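 Hematin-reconstituted purified ovine COX-1 (six units) in 0.1 M Tris-HCl pH 8.0 with 5 mM EDTA and 2 mM phenol. Pre-incubated 1 h at room temperature with inhibitor in DMSO, then arachidonic acid added for 2 min at 37 °C. PGH2 was reduced with stannous chloride and PGF2α measured by EIA. Run in duplicate; IC50 is the mean of the duplicates.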

The target in test [3] is T3, Polyunsaturated fatty acid 5-lipoxygenase (Homo sapiens) (UniProt P09917).
T3 sequence (whole entry): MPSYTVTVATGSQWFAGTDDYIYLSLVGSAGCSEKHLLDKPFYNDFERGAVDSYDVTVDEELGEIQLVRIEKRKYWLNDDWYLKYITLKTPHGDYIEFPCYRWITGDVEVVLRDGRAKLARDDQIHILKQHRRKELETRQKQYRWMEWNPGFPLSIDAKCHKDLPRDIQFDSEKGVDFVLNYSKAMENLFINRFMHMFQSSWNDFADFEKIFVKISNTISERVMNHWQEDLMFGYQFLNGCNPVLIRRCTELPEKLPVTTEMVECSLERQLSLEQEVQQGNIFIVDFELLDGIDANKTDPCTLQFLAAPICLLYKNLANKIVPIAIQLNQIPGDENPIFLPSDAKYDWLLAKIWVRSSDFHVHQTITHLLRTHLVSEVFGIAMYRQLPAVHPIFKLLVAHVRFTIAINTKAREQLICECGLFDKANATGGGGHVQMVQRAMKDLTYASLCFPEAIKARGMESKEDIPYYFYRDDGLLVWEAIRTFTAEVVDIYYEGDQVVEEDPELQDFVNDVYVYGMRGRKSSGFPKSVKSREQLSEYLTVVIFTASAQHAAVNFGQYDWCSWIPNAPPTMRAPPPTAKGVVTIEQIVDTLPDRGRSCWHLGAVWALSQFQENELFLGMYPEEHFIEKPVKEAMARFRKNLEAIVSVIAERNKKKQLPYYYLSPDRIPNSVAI
The experiment in a line: Inhibition of LOX5 from human PBML cells at 10 uM by enzyme immuno assay. It is filed as cell-based. The procedure, abridged:
as §1

The target of test [4] is T4, Polyunsaturated fatty acid lipoxygenase ALOX15 (Oryctolagus cuniculus) (UniProt P12530).
T4 sequence (whole entry): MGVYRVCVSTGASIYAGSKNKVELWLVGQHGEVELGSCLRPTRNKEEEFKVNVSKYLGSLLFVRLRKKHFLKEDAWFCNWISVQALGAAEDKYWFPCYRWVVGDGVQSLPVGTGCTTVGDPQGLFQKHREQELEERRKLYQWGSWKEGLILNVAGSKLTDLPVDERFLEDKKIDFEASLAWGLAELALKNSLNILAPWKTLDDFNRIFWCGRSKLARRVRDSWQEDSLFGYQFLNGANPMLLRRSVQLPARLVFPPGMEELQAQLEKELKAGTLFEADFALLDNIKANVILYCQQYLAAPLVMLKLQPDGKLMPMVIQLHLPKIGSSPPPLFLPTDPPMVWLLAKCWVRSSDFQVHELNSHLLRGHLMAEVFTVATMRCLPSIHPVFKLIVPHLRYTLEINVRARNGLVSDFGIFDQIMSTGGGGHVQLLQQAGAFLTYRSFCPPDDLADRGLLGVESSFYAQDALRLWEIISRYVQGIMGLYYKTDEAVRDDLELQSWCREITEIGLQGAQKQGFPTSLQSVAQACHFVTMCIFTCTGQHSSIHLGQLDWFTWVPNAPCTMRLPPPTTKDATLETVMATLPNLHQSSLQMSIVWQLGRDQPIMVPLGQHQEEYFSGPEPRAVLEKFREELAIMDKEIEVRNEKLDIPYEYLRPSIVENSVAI
The experiment in a line: Inhibition of LOX15 from rabbit reticulocytes at 10 uM by enzyme immuno assay. The procedure, abridged:
as §1

The species named for another test is Ovis aries. The experiment in a line: Selectivity ratio of IC50 for ovine COX1 to IC50 for ovine COX2. In outline:
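Purified hematin-reconstituted ovine COX-1 and COX-2 (six units each) in Tris–HCl 0.1 M pH 8.0, 5 mM EDTA, 2 mM phenol. Enzymes were preincubated 1 h at room temperature with inhibitor in DMSO, then given arachidonic acid for 2 min at 37 °C. PGF2α from SnCl2 reduction of PGH2 was read by EIA. IC50s are means of duplicates; ratio is COX-1 IC50/COX-2 IC50.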

SMILES strings stand for the structures. pIC50: −log10 of the molar value.

In the case of `NS(=O)(=O)c1ccc(N2N=C(C(F)(F)F)CC2c2c[nH]c3cc(Cl)ccc23)cc1` (stereo not drawn), the inhibition in test [1] is -2%; in test [3], 51%; in test [4], 36%. Further, in test [2], the pIC50 is less than 4.00. In the test listed under Ovis aries, the Ratio IC50 is 0.

As to `NS(=O)(=O)c1ccc(N2N=C(C(F)(F)F)CC2c2c[nH]c3ccccc23)cc1` (stereo in doubt; 5a), the inhibition in test [1] stood at 5%; in test [3] it was 41%; in test [4], 31%. For the same molecule, the Ratio IC50 in the test filed under Ovis aries was more than 72.

As to `NS(=O)(=O)c1ccc(N2N=C(C(F)(F)F)CC2c2c[nH]c3c(Cl)cccc23)cc1` (stereo in doubt; 5f), the inhibition in test [1] came to 3%; in test [3], 94%; in test [4] it was 36%. Also, the Ratio IC50 in the test filed under Ovis aries is more than 26.
